# Data published in ChEMBL document CHEMBL1143805, “Synthesis and antimicrobial activities of some novel 1,2,4-triazolo[3,4-b]-1,3,4-thiadiazoles and 1,2,4-triazolo[3,4-b]-1,3,4-thiadiazines carrying thioalkyl and sulphonyl phenoxy moieties” (2007).
# Test system: Talaromyces marneffei
# Experiment: Antifungal activity against Penicillium marneffei
# Assay type: functional
# Settings: not given
# Procedure, shortened: (§1)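 Agar-well diffusion on Sabouraud agar at pH 5.7. Plates were lawned with a saline spore suspension (one loopful in 3 ml), decanted and dried 1 h at 37 °C. Compounds in DMSO went into punched wells, with a DMSO solvent control. Plates were run in triplicate and kept at 37 °C for 3-4 days, with inhibition-zone diameter as read-out.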
row,Structure (SMILES),inhibition zone (IZ) [mm]
1,CCSc1ccc(OCc2nnc3n2N=C(c2ccc(Cl)cc2)CS3)cc1,<10
2,CSc1ccc(OCc2nnc3sc(Cc4ccccc4)nn23)cc1,16
3,CS(=O)(=O)c1ccc(OCc2nnc3sc(Cc4ccccc4)nn23)cc1,<10
4,CSc1ccc(OCc2nnc3sc(-c4ccccc4Cl)nn23)cc1,<10

# Same assay, conditions: Talaromyces marneffei
row,MIC [µg/mL],Structure (SMILES)
1,25,CCSc1ccc(OCc2nnc3n2N=C(c2ccc(Cl)cc2)CS3)cc1
2,6.25,CSc1ccc(OCc2nnc3sc(Cc4ccccc4)nn23)cc1
3,25,CS(=O)(=O)c1ccc(OCc2nnc3sc(Cc4ccccc4)nn23)cc1
4,25,CSc1ccc(OCc2nnc3sc(-c4ccccc4Cl)nn23)cc1

# Test system: Aspergillus fumigatus
# Experiment: Antifungal activity against Aspergillus fumigatus NCIM 902
# Assay type: functional
# Settings: not given
row,Structure (SMILES),inhibition zone (IZ) [mm]
1,CCSc1ccc(OCc2nnc3n2N=C(c2ccc(Cl)cc2)CS3)cc1,<10
2,CSc1ccc(OCc2nnc3sc(Cc4ccccc4)nn23)cc1,16
3,CS(=O)(=O)c1ccc(OCc2nnc3sc(Cc4ccccc4)nn23)cc1,11
4,CSc1ccc(OCc2nnc3sc(-c4ccccc4Cl)nn23)cc1,<10

# Same assay, conditions: Aspergillus fumigatus, NCIM 902
row,MIC [µg/mL],Structure (SMILES)
1,25,CCSc1ccc(OCc2nnc3n2N=C(c2ccc(Cl)cc2)CS3)cc1
2,6.25,CSc1ccc(OCc2nnc3sc(Cc4ccccc4)nn23)cc1
3,12.5,CS(=O)(=O)c1ccc(OCc2nnc3sc(Cc4ccccc4)nn23)cc1
4,25,CSc1ccc(OCc2nnc3sc(-c4ccccc4Cl)nn23)cc1

# Test system: Staphylococcus aureus
# Experiment: Antibacterial activity against Staphylococcus aureus ATCC 25923
# Assay type: functional
# Settings: not given
# Procedure, shortened: (§2)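 MIC by serial dilution in Mueller-Hinton broth tubes, pH adjusted to 5.0 with phosphate buffer. A standardized bacterial suspension was inoculated and incubated 16-18 h at 37 °C, and MIC was read as the lowest concentration with no visible growth. Zones were also measured in agar wells on seeded plates, with compounds in DMSO and a DMSO control, triplicate plates, 37 °C for 3-4 days.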
row,Structure (SMILES),inhibition zone (IZ) [mm]
1,CCSc1ccc(OCc2nnc3n2N=C(c2ccc(Cl)cc2)CS3)cc1,<10
2,CSc1ccc(OCc2nnc3sc(Cc4ccccc4)nn23)cc1,16
3,CS(=O)(=O)c1ccc(OCc2nnc3sc(Cc4ccccc4)nn23)cc1,11
4,CSc1ccc(OCc2nnc3sc(-c4ccccc4Cl)nn23)cc1,<10

# Same assay, conditions: Staphylococcus aureus, ATCC 25923
row,MIC [µg/mL],Structure (SMILES)
1,25,CCSc1ccc(OCc2nnc3n2N=C(c2ccc(Cl)cc2)CS3)cc1
2,6.25,CSc1ccc(OCc2nnc3sc(Cc4ccccc4)nn23)cc1
3,12.5,CS(=O)(=O)c1ccc(OCc2nnc3sc(Cc4ccccc4)nn23)cc1
4,25,CSc1ccc(OCc2nnc3sc(-c4ccccc4Cl)nn23)cc1

# Test system: Aspergillus flavus
# Experiment: Antifungal activity against Aspergillus flavus NCIM 524
# Assay type: functional
# Settings: not given
# Procedure, shortened: as §1
row,Structure (SMILES),inhibition zone (IZ) [mm]
1,CCSc1ccc(OCc2nnc3n2N=C(c2ccc(Cl)cc2)CS3)cc1,<10
2,CSc1ccc(OCc2nnc3sc(Cc4ccccc4)nn23)cc1,16
3,CS(=O)(=O)c1ccc(OCc2nnc3sc(Cc4ccccc4)nn23)cc1,11
4,CSc1ccc(OCc2nnc3sc(-c4ccccc4Cl)nn23)cc1,<10

# Same assay, conditions: Aspergillus flavus, NCIM 524
row,MIC [µg/mL],Structure (SMILES)
1,25,CCSc1ccc(OCc2nnc3n2N=C(c2ccc(Cl)cc2)CS3)cc1
2,6.25,CSc1ccc(OCc2nnc3sc(Cc4ccccc4)nn23)cc1
3,12.5,CS(=O)(=O)c1ccc(OCc2nnc3sc(Cc4ccccc4)nn23)cc1
4,25,CSc1ccc(OCc2nnc3sc(-c4ccccc4Cl)nn23)cc1

# Test system: Klebsiella pneumoniae
# Experiment: Antibacterial activity against Klebsiella pneumoniae
# Assay type: functional
# Settings: not given
# Procedure, shortened: as §2
row,Structure (SMILES),inhibition zone (IZ) [mm]
1,CCSc1ccc(OCc2nnc3n2N=C(c2ccc(Cl)cc2)CS3)cc1,<10
2,CSc1ccc(OCc2nnc3sc(Cc4ccccc4)nn23)cc1,16
3,CS(=O)(=O)c1ccc(OCc2nnc3sc(Cc4ccccc4)nn23)cc1,11
4,CSc1ccc(OCc2nnc3sc(-c4ccccc4Cl)nn23)cc1,<10

# Same assay, conditions: Klebsiella pneumoniae
row,MIC [µg/mL],Structure (SMILES)
1,25,CCSc1ccc(OCc2nnc3n2N=C(c2ccc(Cl)cc2)CS3)cc1
2,6.25,CSc1ccc(OCc2nnc3sc(Cc4ccccc4)nn23)cc1
3,12.5,CS(=O)(=O)c1ccc(OCc2nnc3sc(Cc4ccccc4)nn23)cc1
4,25,CSc1ccc(OCc2nnc3sc(-c4ccccc4Cl)nn23)cc1

# Test system: Escherichia coli
# Experiment: Antibacterial activity against Escherichia coli ATCC 25922
# Assay type: functional
# Settings: not given
# Procedure, shortened: as §2
row,Structure (SMILES),inhibition zone (IZ) [mm]
1,CCSc1ccc(OCc2nnc3n2N=C(c2ccc(Cl)cc2)CS3)cc1,<10
2,CSc1ccc(OCc2nnc3sc(Cc4ccccc4)nn23)cc1,16
3,CS(=O)(=O)c1ccc(OCc2nnc3sc(Cc4ccccc4)nn23)cc1,11
4,CSc1ccc(OCc2nnc3sc(-c4ccccc4Cl)nn23)cc1,<10

# Same assay, conditions: Escherichia coli, ATCC 25922
row,MIC [µg/mL],Structure (SMILES)
1,25,CCSc1ccc(OCc2nnc3n2N=C(c2ccc(Cl)cc2)CS3)cc1
2,6.25,CSc1ccc(OCc2nnc3sc(Cc4ccccc4)nn23)cc1
3,12.5,CS(=O)(=O)c1ccc(OCc2nnc3sc(Cc4ccccc4)nn23)cc1
4,25,CSc1ccc(OCc2nnc3sc(-c4ccccc4Cl)nn23)cc1

# Test system: Pseudomonas aeruginosa
# Experiment: Antibacterial activity against Pseudomonas aeruginosa ATCC 27853
# Assay type: functional
# Settings: not given
# Procedure, shortened: as §2
row,Structure (SMILES),inhibition zone (IZ) [mm]
1,CCSc1ccc(OCc2nnc3n2N=C(c2ccc(Cl)cc2)CS3)cc1,<10
2,CSc1ccc(OCc2nnc3sc(Cc4ccccc4)nn23)cc1,16
3,CS(=O)(=O)c1ccc(OCc2nnc3sc(Cc4ccccc4)nn23)cc1,11
4,CSc1ccc(OCc2nnc3sc(-c4ccccc4Cl)nn23)cc1,<10

# Same assay, conditions: Pseudomonas aeruginosa, ATCC 27853
row,MIC [µg/mL],Structure (SMILES)
1,25,CCSc1ccc(OCc2nnc3n2N=C(c2ccc(Cl)cc2)CS3)cc1
2,6.25,CSc1ccc(OCc2nnc3sc(Cc4ccccc4)nn23)cc1
3,12.5,CS(=O)(=O)c1ccc(OCc2nnc3sc(Cc4ccccc4)nn23)cc1
4,25,CSc1ccc(OCc2nnc3sc(-c4ccccc4Cl)nn23)cc1

# Test system: Trichophyton benhamiae
# Experiment: Antifungal activity against Trichophyton mentagrophytes
# Assay type: functional, Arthroderma benhamiae
# Settings: not given
# Procedure, shortened: as §1
row,Structure (SMILES),inhibition zone (IZ) [mm]
1,CCSc1ccc(OCc2nnc3n2N=C(c2ccc(Cl)cc2)CS3)cc1,<10
2,CSc1ccc(OCc2nnc3sc(Cc4ccccc4)nn23)cc1,16
3,CS(=O)(=O)c1ccc(OCc2nnc3sc(Cc4ccccc4)nn23)cc1,11
4,CSc1ccc(OCc2nnc3sc(-c4ccccc4Cl)nn23)cc1,<10

# Same assay, conditions: Trichophyton benhamiae
row,MIC [µg/mL],Structure (SMILES)
1,25,CCSc1ccc(OCc2nnc3n2N=C(c2ccc(Cl)cc2)CS3)cc1
2,6.25,CSc1ccc(OCc2nnc3sc(Cc4ccccc4)nn23)cc1
3,12.5,CS(=O)(=O)c1ccc(OCc2nnc3sc(Cc4ccccc4)nn23)cc1
4,25,CSc1ccc(OCc2nnc3sc(-c4ccccc4Cl)nn23)cc1
